PAFAH1B2 inh: inhibitors of human PAFAH1B2; P68402; recombinant PAFAH1B2, FP-rhodamine activity probe, fluorescence polarization; inhibition, % at 3.39 µM; 340,000 compounds, 1.2% hits; AID 492953;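 active = inhibition above the mean of all tested compounds plus 3 SD, cut at about 24% in these data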;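 note: 0% = enzyme with DMSO and 100% = wells lacking PAFAH1B2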
Target sequence (P68402 whole entry, looked up): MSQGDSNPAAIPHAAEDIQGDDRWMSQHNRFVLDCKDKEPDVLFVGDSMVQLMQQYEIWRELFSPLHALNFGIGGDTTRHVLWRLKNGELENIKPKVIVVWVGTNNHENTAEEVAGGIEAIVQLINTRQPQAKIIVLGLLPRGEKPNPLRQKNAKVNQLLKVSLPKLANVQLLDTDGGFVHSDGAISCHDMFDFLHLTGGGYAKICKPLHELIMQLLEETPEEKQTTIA
PAFAH1B3 inh: blocks human PAF acetylhydrolase 1B catalytic subunit 3 | 340,000 compounds, 0.28% hits | AID 492972 | recombinant PAFAH1B3, FP-rhodamine probe, fluorescence polarization | inhibition, % at 3.39 µM;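 active = inhibition above the screen-wide average of all tested compounds plus 3 SD, cut at about 25% in these data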;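 note: 0% = enzyme with DMSO only and 100% = wells lacking PAFAH1B3 protein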
Target sequence (Q15102 whole entry, looked up): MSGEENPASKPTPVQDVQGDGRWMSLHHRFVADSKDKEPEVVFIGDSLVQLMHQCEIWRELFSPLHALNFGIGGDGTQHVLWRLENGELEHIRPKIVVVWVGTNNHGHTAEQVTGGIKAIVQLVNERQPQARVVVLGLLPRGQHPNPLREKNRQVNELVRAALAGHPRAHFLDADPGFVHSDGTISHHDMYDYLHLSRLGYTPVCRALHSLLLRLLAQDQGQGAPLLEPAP
GRIN3A LBD mod: modulates the human NR3A ligand-binding domain. NR3A LBD differential scanning fluorimetry, Tm shift; 0% = protein alone, 100% = glycine-bound protein. Tm shift relative to glycine control, % at 25 µM. 340,000 compounds, 2.5% hits. AID 1259313;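 active = melting temperature shift of at least 10% of the positive control shift, at one fixed dose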
pPAFAH FP inh: inhibitors of human plasma PAF acetylhydrolase (pPAFAH). Q13093. recombinant pPAFAH, FP-rhodamine probe fluorescence polarization. inhibition, % at 3.39 µM. 330,000 compounds, 1.5% hits. AID 463082;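 active = inhibition above the mean inhibition across the screen plus 3 SD, cut at about 25% in these data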;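 note: inhibitors block binding of the rhodamine activity-based probe so polarization drops; 0% = enzyme with DMSO and 100% = wells lacking pPAFAH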
PAFAH2 FP inh: PAFAH2 (human) inhibition. AID 492956. 340,000 compounds, 0.99% hits. recombinant PAFAH2, FP-rhodamine activity probe, fluorescence polarization. inhibition, % at 3.39 µM. Q99487;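 active = inhibition above the mean over all tested compounds plus 3 SD, cut at about 30% in these data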;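 note: inhibitors block probe labeling of enzyme so polarization drops; 0% = enzyme with DMSO and 100% = wells lacking PAFAH2 protein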
UCH37 inh: blocks the human deubiquitinase UCH37; Q9Y5K5; purified proteasome/UCH37, Ub-AMC cleavage fluorescence; inhibition, % (test concentration not listed); 330,000 compounds, 0.33% hits; AID 588478;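 active = mean inhibition over replicate wells above about 20%, limit read from the data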;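 note: 0% = compound-free wells with enzyme and 100% = wells lacking proteasome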
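Assay system: Proteasome-bound UCH37. Buffer or medium: pH 7.4 Tris-HCl (50 mM) with ovalbumin, ATP-MgCl2, DTT. Incubation: 30 min preincubation with enzyme, 25 min cleavage at room temperature. Measured by: fluorescence, ex 355 nm, em 460 nm. Read-out basis: percent inhibition. Control set: wells without proteasome as full block, compound-free enzyme plus substrate as uninhibited.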
PAFAH2 FP conf: confirmation of human PAFAH2 inhibitors; recombinant PAFAH2, FP-rhodamine activity probe, fluorescence polarization; inhibition, % at 3.39 µM; shares compounds with PAFAH2 FP inh; 2,300 compounds, 65% hits;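 active = mean inhibition over three repeats above a set limit taken from the earlier primary screen, cut at about 30% in these data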;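 note: inhibitor blocks binding of rhodamine activity probe so polarization falls; 0% = enzyme with DMSO and 100% = wells lacking PAFAH2 protein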
An asterisk follows results filed as active; i = inactive; · = not tested or not shown. Only some compounds are listed: those with a hit (about 4.8% of all), similar ones and a draw of the others.

SMILES	PAFAH1B2 inh	PAFAH1B3 inh	GRIN3A LBD mod	pPAFAH FP inh	PAFAH2 FP inh	UCH37 inh	PAFAH2 FP conf
N#Cc1ccc(Cl)cc1NC(=O)COC(=O)c1ccc2c(c1)OCCO2	-4.9	1.1	-1.0	10.0	65.9*	-2.7	68.4*
COc1cc(C(=O)OCC(=O)NC2CCCCC2)cc2c1OCCO2	-0.1	2.7	-3.6	7.9	74.0*	1.3	65.7*
CN(C)c1ccc(NC(=O)COC(=O)c2ccc3c(c2)OCO3)cc1	-2.1	-1.3	-1.0	10.6	31.9*	·	26.6
O=C(NN=Cc1ccc(O)cc1O)c1ccc(CN2C(=O)c3cccc4cccc2c34)cc1	·	·	·	·	·	1.8	·
O=C(CNC(=O)c1ccccc1Br)NN=Cc1cccnc1	·	·	·	·	·	-1.3	·
CCOc1ccc(C=Nn2c(SC)nnc2-c2ccccc2)cc1OCC	·	·	·	·	·	1.6	·
CC(=NNC(=O)c1c(Br)c(C)nn1C)c1ccc(NC(=O)c2ccoc2C)cc1	·	·	·	·	·	-55.4	·
O=C(COC(=O)/C=C/c1ccc(F)cc1)NC1CC1	-1.4	0.9	2.5	2.1	48.7*	2.1	36.5*
Cc1ccc(S(=O)(=O)N2CCCCC2)cc1NC(=O)COC(=O)c1ccccc1F	-5.1	0.2	-1.0	11.6	51.6*	0.0	53.4*
O=C(COC(=O)c1cccc(F)c1)Nc1ccc2c(c1)OCCO2	1.9	2.8	1.2	9.3	31.2*	2.2	27.2
O=C(COC(=O)/C=C/c1ccc(Cl)cc1)NC1CCCC1	6.1	6.3	-3.7	1.8	63.7*	0.0	67.0*
CSc1ccc(Cl)c(C(=O)OCC(=O)NCC(C)C)c1	-0.9	-0.2	0.4	3.3	43.1*	-6.1	30.0*
O=C(NN=C/C=C/c1ccco1)C1COc2ccccc2O1 (centres undefined)	·	·	·	·	·	9.5	·
COc1cc(/C=C/C(=O)OCC(=O)NCc2ccco2)ccc1O	4.1	4.0	-4.8	6.2	65.9*	·	45.5*
O=C(COc1ccccc1)Nc1nc2cc3c(cc2s1)OCCO3	-2.8	-4.0	2.0	-0.6	-0.2	-5.2	·
COc1ccc(C=NNC(=O)C(C)n2cnc3ccccc3c2=O)cc1 (centres undefined)	·	·	·	·	·	2.0	·
CC(=NNC(=O)c1cccnc1)c1ccc(-n2ccnc2)cc1	·	·	·	·	·	0.5	·
N/C(=N\OC(=O)c1cccs1)C1(c2ccc(Cl)cc2Cl)CC1	7.1	5.5	-2.1	2.2	58.0*	·	30.2*
CC1(C)CC(=O)c2cc(C(=O)O)c(=O)n(-c3ccccc3)c2C1	0.1	2.4	-0.2	-6.0	2.8	-1.5	·
O=C(COC(=O)CCCN1C(=O)c2cccc3cccc(c23)C1=O)Nc1cccc(C(F)(F)F)c1	-10.6	-8.6	5.5	1.9	35.5*	·	32.8*
O=C(Cc1ccc(Cl)cc1)NC1CCCCCC1	6.2	0.6	-3.2	5.7	0.2	4.4	·
COc1ccccc1CNC(=O)CC(C)=NNC(=O)Cc1ccccc1	·	·	·	·	·	0.4	·
O=C(N/N=C/c1ccc(O)c(O)c1)N/N=C/c1ccc(O)c(O)c1	7.2	16.6	2.1	·	30.6*	·	14.8
CSc1nc(O)c(C=C2C=Nc3ccccc32)[nH]1	·	·	·	·	·	2.9	·
COc1cccc(C2C(C(=O)c3cc4ccccc4o3)=C(O)C(=O)N2c2cc(C)on2)c1OC (centres undefined)	2.3	6.3	-0.8	4.9	35.5*	3.9	23.7
O=C(NN=Cc1ccoc1)c1ccccc1O	·	·	·	·	·	2.3	·
CC(C)=CC(=O)OCC(=O)Nc1cc([N+](=O)[O-])ccc1F	-8.3	-0.5	-5.6	-7.6	62.0*	1.4	68.1*
Cc1cc(-c2n[nH]c(=S)n2N=Cc2ccc(C)s2)n[nH]1	·	·	·	·	·	1.0	·
Cc1nonc1C(=O)NN=Cc1ccccc1	·	·	·	·	·	0.9	·

Screening data (PubChem BioAssay)
